Measurements reported in ChEMBL document CHEMBL4130456 (ACS Med Chem Lett, 2017).
Converted amounts (≈) assume the structure as drawn.

Assays:
[1] = target: T1, Phosphatidylinositol 4,5-bisphosphate 3-kinase catalytic subunit beta isoform (Homo sapiens, UniProt P42338); assay: Inhibition of recombinant human myristoylated PI3Kbeta catalytic domain expressed in Rat1 cells assessed as reduction in Akt phosphorylation at […] residue after 1 hr by alpha screen Surefire assay; format: cell-based
[2] = target: T2, Phosphatidylinositol 4,5-bisphosphate 3-kinase catalytic subunit delta isoform (Homo sapiens, UniProt O00329); assay: Inhibition of PI3Kdelta (unknown origin) using phosphatidyl inositol as substrate measured after 60 mins by Alexa Fluor647-labelled ADP tracer based TR-FRET assay
T2 sequence (O00329 whole entry): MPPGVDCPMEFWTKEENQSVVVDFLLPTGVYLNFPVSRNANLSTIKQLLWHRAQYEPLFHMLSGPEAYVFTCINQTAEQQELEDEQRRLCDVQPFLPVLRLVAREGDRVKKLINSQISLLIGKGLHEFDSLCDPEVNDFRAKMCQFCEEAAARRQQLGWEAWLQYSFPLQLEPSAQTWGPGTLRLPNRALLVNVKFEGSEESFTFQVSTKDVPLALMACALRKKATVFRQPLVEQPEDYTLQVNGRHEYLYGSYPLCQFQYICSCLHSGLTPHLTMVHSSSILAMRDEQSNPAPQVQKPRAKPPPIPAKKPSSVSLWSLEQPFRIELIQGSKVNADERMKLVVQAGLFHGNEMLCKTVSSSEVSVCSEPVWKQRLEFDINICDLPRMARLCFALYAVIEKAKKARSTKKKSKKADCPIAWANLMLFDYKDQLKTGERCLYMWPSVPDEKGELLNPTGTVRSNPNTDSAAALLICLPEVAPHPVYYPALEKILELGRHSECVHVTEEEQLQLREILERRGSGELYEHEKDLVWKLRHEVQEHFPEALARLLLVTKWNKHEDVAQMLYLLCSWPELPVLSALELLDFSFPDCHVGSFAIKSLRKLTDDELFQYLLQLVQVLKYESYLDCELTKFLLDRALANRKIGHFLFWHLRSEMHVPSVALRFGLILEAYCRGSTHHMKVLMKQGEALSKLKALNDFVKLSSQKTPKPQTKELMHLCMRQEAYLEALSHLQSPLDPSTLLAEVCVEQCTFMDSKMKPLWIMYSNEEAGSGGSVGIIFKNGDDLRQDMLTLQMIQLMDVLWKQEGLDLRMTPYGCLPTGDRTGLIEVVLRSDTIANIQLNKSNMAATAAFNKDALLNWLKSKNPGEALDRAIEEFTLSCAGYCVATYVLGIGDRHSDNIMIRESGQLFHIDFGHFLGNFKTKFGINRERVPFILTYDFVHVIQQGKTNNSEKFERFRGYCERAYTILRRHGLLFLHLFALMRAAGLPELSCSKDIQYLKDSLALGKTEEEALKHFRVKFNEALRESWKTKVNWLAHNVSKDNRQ

[3] = target: T3, Phosphatidylinositol 4,5-bisphosphate 3-kinase catalytic subunit alpha isoform (Homo sapiens, UniProt P42336); assay: Inhibition of recombinant human myristoylated PI3Kalpha catalytic domain expressed in Rat1 cells assessed as reduction in Akt phosphorylation at […] residue after 1 hr by alpha screen Surefire assay; format: cell-based
T3 sequence (P42336 whole entry, the tested form may be a part, canonical isoform): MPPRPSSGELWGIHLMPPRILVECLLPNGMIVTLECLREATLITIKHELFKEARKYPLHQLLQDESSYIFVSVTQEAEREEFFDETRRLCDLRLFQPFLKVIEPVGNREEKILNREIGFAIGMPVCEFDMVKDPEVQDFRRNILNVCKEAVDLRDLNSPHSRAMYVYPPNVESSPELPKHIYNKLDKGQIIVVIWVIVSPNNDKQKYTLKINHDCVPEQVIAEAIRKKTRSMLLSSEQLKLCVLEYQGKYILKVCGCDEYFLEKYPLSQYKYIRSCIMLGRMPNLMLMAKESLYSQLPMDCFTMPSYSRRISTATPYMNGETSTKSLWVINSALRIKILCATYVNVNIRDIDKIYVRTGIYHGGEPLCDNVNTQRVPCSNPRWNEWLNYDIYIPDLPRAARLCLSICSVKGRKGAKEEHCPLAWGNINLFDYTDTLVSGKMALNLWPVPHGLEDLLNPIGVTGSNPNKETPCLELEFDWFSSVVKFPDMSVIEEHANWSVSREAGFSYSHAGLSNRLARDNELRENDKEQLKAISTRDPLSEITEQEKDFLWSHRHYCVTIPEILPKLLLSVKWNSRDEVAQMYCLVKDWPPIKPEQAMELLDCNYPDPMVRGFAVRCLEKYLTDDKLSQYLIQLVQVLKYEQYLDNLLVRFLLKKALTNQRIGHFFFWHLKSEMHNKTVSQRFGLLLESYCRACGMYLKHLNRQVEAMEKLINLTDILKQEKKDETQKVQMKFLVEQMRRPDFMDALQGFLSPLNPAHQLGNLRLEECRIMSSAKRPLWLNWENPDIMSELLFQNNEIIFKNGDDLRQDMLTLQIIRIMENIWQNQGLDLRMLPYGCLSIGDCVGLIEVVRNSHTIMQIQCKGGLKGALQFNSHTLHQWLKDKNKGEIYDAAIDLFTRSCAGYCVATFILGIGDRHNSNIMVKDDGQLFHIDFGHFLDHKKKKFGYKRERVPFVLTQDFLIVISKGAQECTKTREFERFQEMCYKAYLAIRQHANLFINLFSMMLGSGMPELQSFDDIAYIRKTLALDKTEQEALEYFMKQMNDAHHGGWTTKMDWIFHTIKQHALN

[4] = target: T3, Phosphatidylinositol 4,5-bisphosphate 3-kinase catalytic subunit alpha isoform; assay: Inhibition of recombinant PI3Kalpha (unknown origin) using phosphatidyl inositol/n-Octyl-glucoside as substrate measured after 30 mins by KinaseGlo assay
[5] = Equilibrium solubility of the compound at pH 6.8 by LC-MS/MS analysis; format: physicochemical; details: buffer
Procedure, shortened: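 High-throughput equilibrium solubility at pH 6.8, reported in mM.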

[6] = Lipophilicity, log P of the compound by artificial membrane based assay; format: physicochemical
[7] = Intrinsic clearance in rat liver microsomes assessed per mg protein; format: ADME, microsome; details: read-out: CLH
[8] = target: Phosphatidylinositol 4,5-bisphosphate 3-kinase catalytic subunit gamma isoform (Homo sapiens, UniProt P48736); assay: Inhibition of PI3Kgamma (unknown origin) using phosphatidyl inositol as substrate measured after 30 mins by Alexa Fluor647-labelled ADP tracer based TR-FRET assay
Chain of Phosphatidylinositol 4,5-bisphosphate 3-kinase catalytic subunit gamma isoform (P48736 whole entry, canonical isoform): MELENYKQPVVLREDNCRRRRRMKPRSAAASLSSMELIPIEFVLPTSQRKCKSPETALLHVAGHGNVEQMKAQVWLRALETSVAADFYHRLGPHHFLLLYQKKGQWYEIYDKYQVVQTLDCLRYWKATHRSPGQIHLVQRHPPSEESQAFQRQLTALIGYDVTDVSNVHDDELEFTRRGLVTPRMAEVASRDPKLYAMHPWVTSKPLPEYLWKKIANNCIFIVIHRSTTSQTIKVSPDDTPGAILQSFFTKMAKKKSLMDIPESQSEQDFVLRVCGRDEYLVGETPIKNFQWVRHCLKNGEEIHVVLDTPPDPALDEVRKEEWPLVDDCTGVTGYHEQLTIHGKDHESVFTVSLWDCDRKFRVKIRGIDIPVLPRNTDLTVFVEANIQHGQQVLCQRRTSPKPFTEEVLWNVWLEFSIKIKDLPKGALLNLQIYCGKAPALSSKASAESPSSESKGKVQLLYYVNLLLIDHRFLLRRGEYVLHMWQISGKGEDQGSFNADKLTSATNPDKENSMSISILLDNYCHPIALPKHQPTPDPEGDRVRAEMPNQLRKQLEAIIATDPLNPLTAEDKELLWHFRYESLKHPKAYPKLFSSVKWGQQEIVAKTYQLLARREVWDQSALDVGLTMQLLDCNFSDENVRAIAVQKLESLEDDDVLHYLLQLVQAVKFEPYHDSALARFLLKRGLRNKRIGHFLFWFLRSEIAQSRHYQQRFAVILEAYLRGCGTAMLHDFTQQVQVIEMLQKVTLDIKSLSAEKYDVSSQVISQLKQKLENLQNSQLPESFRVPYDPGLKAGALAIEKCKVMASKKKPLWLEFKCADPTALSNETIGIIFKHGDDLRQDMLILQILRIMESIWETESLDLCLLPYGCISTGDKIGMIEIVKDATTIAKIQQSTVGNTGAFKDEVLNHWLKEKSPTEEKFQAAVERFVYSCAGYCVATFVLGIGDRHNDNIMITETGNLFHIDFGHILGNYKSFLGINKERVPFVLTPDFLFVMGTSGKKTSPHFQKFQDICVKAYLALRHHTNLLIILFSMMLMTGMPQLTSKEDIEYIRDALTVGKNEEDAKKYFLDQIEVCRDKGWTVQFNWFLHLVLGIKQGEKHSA

[9] = target: T1, Phosphatidylinositol 4,5-bisphosphate 3-kinase catalytic subunit beta isoform; assay: Inhibition of recombinant PI3Kbeta (unknown origin) using phosphatidyl inositol/n-Octyl-glucoside as substrate measured after 60 mins by KinaseGlo assay
[10] = target: T4, Phosphatidylinositol 4,5-bisphosphate 3-kinase catalytic subunit delta isoform (Mus musculus, UniProt O35904); assay: Inhibition of PI3Kdelta in Balb/c mouse splenocytes assessed as reduction in anti-IgM stimulated CD86 expression pretreated for 1 hr followed by anti-IgM stimulation after 24 hrs by flow cytometric analysis; format: cell-based
T4 sequence (O35904 whole entry): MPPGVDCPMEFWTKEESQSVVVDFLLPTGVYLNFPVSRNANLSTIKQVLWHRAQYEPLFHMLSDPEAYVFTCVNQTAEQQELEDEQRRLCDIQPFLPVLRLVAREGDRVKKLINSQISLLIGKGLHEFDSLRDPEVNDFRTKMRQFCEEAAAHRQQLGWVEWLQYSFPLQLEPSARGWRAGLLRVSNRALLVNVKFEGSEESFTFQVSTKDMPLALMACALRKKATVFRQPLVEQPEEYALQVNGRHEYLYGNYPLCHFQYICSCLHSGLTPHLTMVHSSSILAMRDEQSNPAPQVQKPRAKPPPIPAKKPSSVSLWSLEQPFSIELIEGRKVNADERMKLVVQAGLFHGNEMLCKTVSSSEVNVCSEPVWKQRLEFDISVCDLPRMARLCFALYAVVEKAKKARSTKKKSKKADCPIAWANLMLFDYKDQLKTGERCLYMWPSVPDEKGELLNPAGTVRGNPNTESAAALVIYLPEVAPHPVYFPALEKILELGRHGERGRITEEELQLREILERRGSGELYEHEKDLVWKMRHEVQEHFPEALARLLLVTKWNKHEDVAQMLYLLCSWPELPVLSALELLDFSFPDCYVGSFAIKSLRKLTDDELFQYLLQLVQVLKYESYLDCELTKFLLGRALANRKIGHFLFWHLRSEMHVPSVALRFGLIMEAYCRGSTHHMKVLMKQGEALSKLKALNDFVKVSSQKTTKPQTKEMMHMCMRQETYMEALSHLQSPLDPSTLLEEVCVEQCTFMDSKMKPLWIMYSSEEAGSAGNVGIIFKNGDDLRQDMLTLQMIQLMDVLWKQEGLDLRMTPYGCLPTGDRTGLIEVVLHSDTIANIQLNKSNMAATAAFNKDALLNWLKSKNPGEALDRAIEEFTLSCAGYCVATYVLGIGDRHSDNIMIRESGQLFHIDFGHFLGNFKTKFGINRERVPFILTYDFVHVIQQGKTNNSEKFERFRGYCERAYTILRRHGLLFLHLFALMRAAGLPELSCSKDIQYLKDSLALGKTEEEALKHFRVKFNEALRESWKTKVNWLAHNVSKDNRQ

[11] = Inhibition of PI3Kdelta in 50% rat blood assessed as reduction in anti-IgM stimulated CD86 expression pretreated for 1 hr followed by anti-IgM stimulation after 24 hrs by flow cytometric analysis
Procedure, shortened: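 Rat 50% whole blood; B cells stimulated with anti-IgM/IL-4; readouts pAKT or CD86.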

[12] = target: T2, Phosphatidylinositol 4,5-bisphosphate 3-kinase catalytic subunit delta isoform; assay: Inhibition of recombinant human myristoylated PI3Kdelta catalytic domain expressed in Rat1 cells assessed as reduction in Akt phosphorylation at […] residue after 1 hr by alpha screen Surefire assay; format: cell-based

T1 sequence (P42338 whole entry, the tested form may be a part, canonical isoform): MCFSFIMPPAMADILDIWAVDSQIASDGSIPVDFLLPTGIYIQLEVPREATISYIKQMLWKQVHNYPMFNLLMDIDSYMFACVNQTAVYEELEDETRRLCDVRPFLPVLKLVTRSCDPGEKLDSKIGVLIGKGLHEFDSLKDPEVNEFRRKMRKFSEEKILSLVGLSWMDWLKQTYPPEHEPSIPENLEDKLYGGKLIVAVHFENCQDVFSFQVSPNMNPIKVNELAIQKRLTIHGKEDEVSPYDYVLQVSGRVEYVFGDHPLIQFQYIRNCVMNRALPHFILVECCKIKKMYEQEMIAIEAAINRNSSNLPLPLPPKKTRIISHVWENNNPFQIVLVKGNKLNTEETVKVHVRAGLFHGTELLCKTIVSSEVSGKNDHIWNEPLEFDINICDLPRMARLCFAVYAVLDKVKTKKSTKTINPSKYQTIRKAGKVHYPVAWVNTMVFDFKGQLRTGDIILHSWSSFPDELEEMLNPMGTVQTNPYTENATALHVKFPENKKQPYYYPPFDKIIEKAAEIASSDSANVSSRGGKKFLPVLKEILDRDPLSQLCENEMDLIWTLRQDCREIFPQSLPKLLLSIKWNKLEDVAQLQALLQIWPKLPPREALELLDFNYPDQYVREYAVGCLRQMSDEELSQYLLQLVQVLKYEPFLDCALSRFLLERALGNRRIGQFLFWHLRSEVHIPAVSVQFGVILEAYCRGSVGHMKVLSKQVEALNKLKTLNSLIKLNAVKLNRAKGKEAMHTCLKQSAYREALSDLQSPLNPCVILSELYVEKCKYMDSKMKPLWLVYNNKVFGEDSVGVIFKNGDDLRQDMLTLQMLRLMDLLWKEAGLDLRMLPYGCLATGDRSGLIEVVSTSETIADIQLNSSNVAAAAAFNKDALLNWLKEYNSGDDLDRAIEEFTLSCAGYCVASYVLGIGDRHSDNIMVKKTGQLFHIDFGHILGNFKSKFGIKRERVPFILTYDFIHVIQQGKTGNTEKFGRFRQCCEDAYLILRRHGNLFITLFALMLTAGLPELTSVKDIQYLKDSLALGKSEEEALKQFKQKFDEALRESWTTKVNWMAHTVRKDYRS

Compound	IC50 [1] [nM]	IC50 [2] [nM]	IC50 [3] [nM]	IC50 [4] [nM]	solubility thermodynamic [5] [µM]	logP [6]	microsomal CLint [7] [µL/min/mg]	IC50 [8] [nM]	IC50 [9] [nM]	IC50 [10] [nM]	IC50 [11] [nM]	IC50 [12] [nM]
COc1ncc(N2CCc3ncnc(N[C@H]4CCN(C(=O)C5CCOCC5)C4)c3C2)cc1C(F)(F)F	3990	4	2150	44	240 (≈ 122 µg/mL)	2.9	41	1060	300	15	16	
COc1ccc(N2CCc3ncnc(-c4cccc(OC5CCN(C(C)=O)CC5)c4)c3C2)cn1	> 10000	83	9030	2020	> 1000	2.2	197	> 9100	8940			374
COc1ncc(N2CCc3ncnc(O[C@H]4CCN(C(=O)C5CCOCC5)C4)c3C2)cc1C(F)(F)F	3580	28	3550		270 (≈ 137 µg/mL)	2.2	149	> 9100	1330	84	58	37
COc1ccc(N2CCc3ncnc(-c4cccc(C(=O)N5CCN(C(C)=O)CC5)c4)c3C2)cn1	> 10000	65	> 10000	6940	> 1000	0.7	91	> 9100	> 9100			2630
CCC(=O)N1CC[C@H](Oc2ncnc3c2CN(c2ccc(OC)nc2)CC3)C1	> 10000	132	> 10000	6660	> 1000	2.2	35	> 9100	8940			5390
COc1ncc(N2CCc3ncnc(N[C@H]4CCN(C(=O)C5CCOCC5)C4)c3C2)cc1C	9870	30			> 1000	2.6	22	3290	2020	91	74	358

Continued, values first:

IC50 [1] [nM]	IC50 [2] [nM]	IC50 [3] [nM]	IC50 [4] [nM]	solubility thermodynamic [5] [µM]	logP [6]	microsomal CLint [7] [µL/min/mg]	IC50 [8] [nM]	IC50 [9] [nM]	IC50 [10] [nM]	IC50 [11] [nM]	IC50 [12] [nM]	Compound
6790	76			> 1000	1.7	60	6600	4150	98	92	143	COc1ncc(N2CCc3ncnc(O[C@H]4CCN(C(=O)C5CCOCC5)C4)c3C2)cc1C
7910		7410		> 1000	2.8			951	87	73		CCC(=O)N1CC[C@H](Nc2ncnc3c2CN(c2cnc(OC)c(C)c2)CC3)C1
3110	27	2600		80 (≈ 36.1 µg/mL)	3.1	160	> 9100	1710			131	CCC(=O)N1CC[C@H](Oc2ncnc3c2CN(c2cnc(OC)c(C(F)(F)F)c2)CC3)C1
